Experimental data from ChEMBL document CHEMBL1177726, “Amphiphilic amide nitrones: a new class of protective agents acting as modifiers of mitochondrial metabolism” (J Med Chem, 2010).
Converted amounts (≈) assume the structure as drawn. Values belong to the molecule of their own block, whether it stands above or below them. The source made the active and inactive calls. No cut-off for these calls is given here.

How the values were obtained:
Rotifers [1] = experiment: Protection against doxorubicin-induced toxicity in Rotifers assessed as viability at 10 uM after 24 hrs; format: functional, Rotifera
Summary of the method: (§1)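 Individually housed Philodina rotifers were exposed for 24 h to H2O2 or doxorubicin (200 μM), with nitrone (10 μM) added at the same time. Read-out was % viable animals. Vehicle controls came from the same stock culture and were run in parallel. Mean ± SEM, N = 10; ANOVA with Bonferroni t test.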

Rattus norvegicus [2] = species: Rattus norvegicus; experiment: Induction of Electron transport protein complex 1 in Sprague-Dawley rat cortical mitochondria assessed as reduction of ferric cyanide at 10 uM after 30 mins in presence of dopamine
Summary of the method: (§2)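 Submitochondrial particles from rat cortical mitochondria were preincubated 30 min with nitrone (10 μM), dopamine, or both. Ferricyanide reduction was then followed from the 440 minus 490 nm difference in the presence of antimycin A and azide at 37.5 C, as a read-out of iron-sulfur cluster N2 activity. Activity is given as nmol/mg protein/min, mean ± SEM, N = 10.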

Rattus norvegicus [3] = species: Rattus norvegicus; experiment: Induction of Electron transport protein complex 1 in Sprague-Dawley rat cortical mitochondria assessed as reduction of ferric cyanide at 10 uM after 30 mins in presence of EPBNAH
[4] = Inhibition of doxorubicin-induced cell death in Sprague-Dawley rat primary mixed cortical cells at 10 uM after 24 hrs by trypan blue absorbance assay; format: functional
Summary of the method: (§3)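 Mixed cortical cultures from E15 rat embryos were exposed for 24 h to H2O2, peroxynitrite or doxorubicin (200 μM), with nitrone (10 μM) added at the same time. Cell death was measured by trypan blue absorbance at 590 nm and expressed as % inhibition. Mean ± SEM, N = 10; ANOVA with Bonferroni t test against vehicle.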

Rattus norvegicus [5] = species: Rattus norvegicus; experiment: Induction of Electron transport protein complex 1 in Sprague-Dawley rat cortical mitochondria assessed as reduction of ferric cyanide at 10 uM after 30 mins; summary of the method: as §2
[6] = Lipophilicity, log K in methanol-water mixture by HPLC; format: physicochemical
Summary of the method: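 Nitrones in methanol (1.0 mg/mL) were run by reverse-phase C18 HPLC, eluted with MeOH/water from 9:1 to 7:3 v/v at 0.8 mL/min. Retention values were extrapolated to 100% aqueous to give log k'W.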

[7] = Inhibition of hydrogen peroxide-induced cell death in Sprague-Dawley rat primary mixed cortical cells at 10 uM after 24 hrs by trypan blue absorbance assay; format: functional; summary of the method: as §3
[8] = Inhibition of peroxynitrite-induced cell death in Sprague-Dawley rat primary mixed cortical cells at 10 uM after 24 hrs by trypan blue absorbance assay; format: functional; summary of the method: as §3
Rotifers [9] = experiment: Protection against hydrogen peroxide-induced toxicity in Rotifers assessed as viability at 10 uM after 24 hrs; format: functional, Rotifera; summary of the method: as §1
[10] = Critical micellar concentration of the compound; format: physicochemical
Summary of the method: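 Nitrone solutions in ultrapure water were measured at 25 C by the Wilhelmy plate method with a tensiometer. The cmc was taken as the breakpoint of the plot of surface tension against log concentration.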

[11] = Antioxidant activity assessed as reduction of ABTS radical measured for 30 mins; format: functional
Summary of the method: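 ABTS cation radical at 105 μM final, test compound at 0.5 mM final, DMSO vehicle at 2.5% final in controls. The reaction is started by adding the nitrone, and loss of radical is followed at 420 nm every minute for 30 min. Results are reduced ABTS•+ per 30 min as mean ± SEM, N = 10, compared with vehicle by ANOVA with Bonferroni t test.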

[12] = Solubility in water; format: physicochemical
[13] = Antioxidant activity assessed as ABTS radical scavenging activity assessed as burstlike formation of intensely green colored ABTS radical measured for 30 mins; format: functional
Summary of the method: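 Fenton-initiated ABTS cation radical formation: water, ABTS (1 mM stock), FeSO4 (0.5 mM stock), test compound (1 mM stock in DMSO), reaction started with H2O2 (10 mM stock). Absorbance read at 420 nm every minute over 30 min. Controls got DMSO vehicle, 10% final. Scavenging is seen as suppression of time-dependent radical formation.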

Rattus norvegicus [14] = species: Rattus norvegicus; experiment: Inhibition of water soluble peroxide formation in Sprague-Dawley rat forebrain mitochondria at 0.4 uM after 30 mins by FOX assay; format: functional
Summary of the method: (§4)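 Rat forebrain mitochondria respired on 6 mM glutamate/malate with nitrone at 37.5 C for 30 min, then were put on ice and homogenized in H2SO4. The supernatant was mixed with FeSO4, xylenol orange and sorbitol at 0.07 M H2SO4, held 30 min at 25 C in the dark, and read at 570 nm. Mean ± SEM of at least four independent preparations.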

Rattus norvegicus [15] = species: Rattus norvegicus; experiment: Inhibition of rotenone-induced electron leakage in Sprague-Dawley rat forebrain mitochondria assessed as NBT reduction at 0.8 uM after 30 mins; format: functional
Summary of the method: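 Forebrain mitochondria from 3-month-old rats, in Tris-KCl phosphate medium at pH 7.4, respired on 6 mM glutamate and 6 mM malate at 37.5 C with nitrone for 30 min. NBT reduction was run with 3 μM rotenone and 3 mM azide, and the formazan was then extracted and measured. Mean ± SEM of at least four independent preparations.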

Rotifers [16] = experiment: Inhibition of water soluble peroxide formation in Rotifers cultures; format: functional, organism-based; details: Rotifera; TDE = time-dependent effect
Rattus norvegicus [17] = species: Rattus norvegicus; experiment: Inhibition of water soluble peroxide formation in Sprague-Dawley rat forebrain mitochondria at 0.8 uM after 30 mins by FOX assay; format: functional; summary of the method: as §4
Rattus norvegicus [18] = species: Rattus norvegicus; experiment: Restoration of FCCP-induced decrease of mitochondrial membrane potential in Sprague-Dawley rat forebrain mitochondria at 0.8 uM treated 15 mins before FCCP challenge measured after 30 mins by rhodamine 123 fluorescence assay; format: functional
Summary of the method: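 Rat forebrain mitochondria respired on 6 mM glutamate/malate at 37.5 C with nitrone. FCCP (0.2 μM) was added at 15 min to partly collapse the potential, and rhodamine 123 fluorescence quenching was recorded directly at 30 min. Potential was calculated by the Scaduto and Grotyohann method. Mean ± SEM of at least four preparations.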

SMILES: CC(C)(C)/[N+]([O-])=C/c1ccccc1
Activity (Rotifers [1]): 18.7% | Activity (Rattus norvegicus [2]): 60 nmol/mg/min | Activity (Rattus norvegicus [3]): 13 nmol/mg/min | inhibition at 10 µM [4]: 24.2% | Activity (Rattus norvegicus [5]): 107 nmol/mg/min | logKw [6]: 1.62 | inhibition at 10 µM [7]: 25% | inhibition at 10 µM [8]: 20.6% | Activity (Rotifers [9]): 25.6%

SMILES: CCCCCCCC(=O)NCC(C)(C)/[N+]([O-])=C/c1ccc(CNC(=O)[C@H](O)[C@H](O)[C@H](O[C@@H]2O[C@H](CO)[C@H](O)[C@H](O)[C@H]2O)[C@@H](O)CO)cc1
Activity (Rotifers [1]): 85.8% | inhibition (Rattus norvegicus [14]): 10% | Activity (Rattus norvegicus [2]): 79 nmol/mg/min | Activity (Rattus norvegicus [3]): 19 nmol/mg/min | inhibition (Rattus norvegicus [15]): Active | inhibition at 10 µM [4]: 82% | inhibition (Rotifers [16]): tde | solubility [12]: 515 mg/mL (≈ 749 mM) | Activity (Rattus norvegicus [5]): 116 nmol/mg/min | inhibition (Rattus norvegicus [17]): 20% | inhibition at 10 µM [7]: 81% | inhibition at 10 µM [8]: 61% | Activity (Rotifers [9]): 83%

SMILES: CC(C)(CNC(=O)CCC(F)(F)C(F)(F)C(F)(F)C(F)(F)C(F)(F)C(F)(F)F)/[N+]([O-])=C/c1ccc(CNC(=O)[C@H](O)[C@H](O)[C@H](O[C@@H]2O[C@H](CO)[C@H](O)[C@H](O)[C@H]2O)[C@@H](O)CO)cc1
Activity (Rotifers [1]): 30.6% | CMC [10]: 0.213 mM | inhibition at 10 µM [4]: 34.9% | inhibition at 10 µM [7]: 63.4% | inhibition at 10 µM [8]: 40.1% | Activity (Rotifers [9]): 40.6%

Further lines, with some results ahead:

CMC [10]: 0.18 mM | solubility [12]: 270 mg/mL (≈ 289 mM) | logKw [6]: 4.71
SMILES: CC(C)(CNC(=O)[C@H](O)[C@H](O)[C@H](O[C@@H]1O[C@H](CO)[C@H](O)[C@H](O)[C@H]1O)[C@@H](O)CO)/[N+]([O-])=C/c1ccc(CNC(=O)CCC(F)(F)C(F)(F)C(F)(F)C(F)(F)C(F)(F)C(F)(F)F)cc1
Activity (Rotifers [1]): 46.7% | inhibition at 10 µM [4]: 32.8% | Activity [11]: 42.6 nmol | Activity [13]: 90.7 nmol | inhibition at 10 µM [7]: 42.6% | inhibition at 10 µM [8]: 30.3% | Activity (Rotifers [9]): 30.1%

solubility [12]: 530 mg/mL (≈ 771 mM) | logKw [6]: 2.86
SMILES: CCCCCCCC(=O)NCc1ccc(/C=[N+](\[O-])C(C)(C)CNC(=O)[C@H](O)[C@H](O)[C@H](O[C@@H]2O[C@H](CO)[C@H](O)[C@H](O)[C@H]2O)[C@@H](O)CO)cc1
Activity (Rattus norvegicus [18]): Active | Activity (Rotifers [1]): 96.5% | Activity (Rattus norvegicus [2]): 110 nmol/mg/min | Activity (Rattus norvegicus [3]): 31 nmol/mg/min | inhibition (Rattus norvegicus [15]): Active | inhibition at 10 µM [4]: 93% | Activity [11]: 49.1 nmol | inhibition (Rotifers [16]): tde | Activity (Rattus norvegicus [5]): 124 nmol/mg/min | Activity [13]: 96.8 nmol | inhibition (Rattus norvegicus [17]): 80% | inhibition at 10 µM [7]: 93% | inhibition at 10 µM [8]: 90.1% | Activity (Rotifers [9]): 87.6%
